Measurements from ChEMBL document CHEMBL4011643, “Triaryl Benzimidazoles as a New Class of Antibacterial Agents against Resistant Pathogenic Microorganisms” (J Med Chem, 2017).
In brackets after ≈: the same amount, converted by molar mass.

Key:
[1] = Stabilization of FAM/TAMRA-labeled AT-rich DNA duplex (unknown origin) assessed as change in melting temperature at 5 uM by FRET-based assay
Method in brief: (§1)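 FRET melting of a FAM/TAMRA-labelled AT-rich oligonucleotide, 400 nM working solution in 50 mM potassium, 50 mM cacodylate, pH 7.4. DNA was annealed at 85 °C for 6 min, then held at 25 °C for 5 h, and mixed 1:1 with sample. Fluorescence was read every 0.5 °C from 30 to 100 °C, with a 30 s hold per step. ΔTm is measured against the blank, in triplicate.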

[2] = test system: Pseudomonas aeruginosa; assay: Ratio of MIC for Pseudomonas aeruginosa NCTC 13437 in absence of Pa-beta-N to MIC for Pseudomonas aeruginosa NCTC 13437 in presence of Pa-beta-N; type: functional
Method in brief: (§2)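 Both MICs were by TSB broth microdilution, with an OD600 <0.1 cutoff at 20 h.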

[3] = test system: Klebsiella pneumoniae; assay: Ratio of MIC for Klebsiella pneumoniae M6 in absence of Pa-beta-N to MIC for Klebsiella pneumoniae M6 in presence of Pa-beta-N; type: functional; method in brief: as §2
[4] = Stabilization of FAM/TAMRA-labeled AT-rich DNA duplex (unknown origin) assessed as change in melting temperature at 1 uM by FRET-based assay; method in brief: as §1
[5] = test system: Staphylococcus aureus; assay: Antibacterial activity against methicillin-resistant Staphylococcus aureus MRSA252 after 20 hrs by broth microdilution method; type: functional; conditions: MRSA252, 20 h
Method in brief: (§3)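 Broth microdilution in Tryptic Soy Broth; growth read as OD600 after 20 h. MIC taken as the lowest drug concentration giving OD600 below 0.1. Run in triplicate.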

[6] = test system: Klebsiella pneumoniae; assay: Antibacterial activity against Klebsiella pneumoniae NCTC 13368 after 20 hrs in the presence of PMBN by broth microdilution method; type: functional; conditions: NCTC 13368, 20 h
Method in brief: (§4)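 Broth microdilution in Tryptic Soy Broth, done in triplicate. Growth was read as OD600 after 20 h. MIC is the lowest drug concentration giving OD600 below 0.1.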

[7] = test system: Klebsiella pneumoniae; assay: Ratio of MIC for Klebsiella pneumoniae M6 in absence of PMBN to MIC for Klebsiella pneumoniae M6 in presence of PMBN; type: functional
Method in brief: (§5)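 Fold change: MIC without divided by MIC with 30 μg/mL PMBN. Both MICs were by TSB broth microdilution, with an OD600 <0.1 cutoff at 20 h.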

[8] = test system: Acinetobacter baumannii; assay: Ratio of MIC for Acinetobacter baumannii ATCC 17978 in absence of PMBN to MIC for Acinetobacter baumannii ATCC 17978 in presence of PMBN; type: functional; method in brief: as §5
[9] = test system: Klebsiella pneumoniae; assay: Antibacterial activity against Klebsiella pneumoniae NCTC 13368 after 20 hrs in the presence of Pa-beta-N and magnesium ions by broth microdilution method; type: functional; conditions: NCTC 13368, 20 h; method in brief: as §4
[10] = test system: Pseudomonas aeruginosa; assay: Antibacterial activity against Pseudomonas aeruginosa NCTC 13437 after 20 hrs in the presence of PMBN by broth microdilution method; type: functional; conditions: NCTC 13437, 20 h; method in brief: as §4
[11] = test system: Staphylococcus aureus; assay: Antibacterial activity against methicillin-sensitive Staphylococcus aureus ATCC 9144 after 20 hrs by broth microdilution method; type: functional; conditions: ATCC 9144, 20 h; method in brief: as §4
[12] = test system: Acinetobacter baumannii; assay: Antibacterial activity against Acinetobacter baumannii ATCC 17978 after 20 hrs by broth microdilution method; type: functional; conditions: ATCC 17978, 20 h; method in brief: as §4
[13] = test system: Acinetobacter baumannii; assay: Ratio of MIC for Acinetobacter baumannii ATCC 17978 in absence of Pa-beta-N to MIC for Acinetobacter baumannii ATCC 17978 in presence of Pa-beta-N; type: functional; method in brief: as §2
[14] = test system: Klebsiella pneumoniae; assay: Ratio of MIC for Klebsiella pneumoniae NCTC 13368 in absence of PMBN to MIC for Klebsiella pneumoniae NCTC 13368 in presence of PMBN; type: functional; method in brief: as §5
[15] = test system: Acinetobacter baumannii; assay: Antibacterial activity against Acinetobacter baumannii ATCC 17978 after 20 hrs in the presence of PMBN by broth microdilution method; type: functional; conditions: ATCC 17978, 20 h; method in brief: as §4
[16] = test system: Klebsiella pneumoniae; assay: Antibacterial activity against Klebsiella pneumoniae M6 after 20 hrs in the presence of Pa-beta-N and magnesium ions by broth microdilution method; type: functional; conditions: M6, 20 h; method in brief: as §4
[17] = test system: Acinetobacter baumannii; assay: Ratio of MIC for Acinetobacter baumannii AYE in absence of PMBN to MIC for Acinetobacter baumannii AYE in presence of PMBN; type: functional; method in brief: as §5
[18] = test system: Pseudomonas aeruginosa; assay: Antibacterial activity against Pseudomonas aeruginosa PAO1 after 20 hrs in the presence of Pa-beta-N and magnesium ions by broth microdilution method; type: functional; conditions: PAO1, 20 h; method in brief: as §4
[19] = test system: Acinetobacter baumannii; assay: Antibacterial activity against Acinetobacter baumannii AYE after 20 hrs by broth microdilution method; type: functional; method in brief: as §4
[20] = test system: Klebsiella pneumoniae; assay: Antibacterial activity against Klebsiella pneumoniae NCTC 13368 after 20 hrs by broth microdilution method; type: functional; conditions: NCTC 13368, 20 h; method in brief: as §4
[21] = test system: Pseudomonas aeruginosa; assay: Antibacterial activity against Pseudomonas aeruginosa PAO1 after 20 hrs in the presence of PMBN by broth microdilution method; type: functional; conditions: PAO1, 20 h; method in brief: as §4
[22] = test system: Pseudomonas aeruginosa; assay: Antibacterial activity against Pseudomonas aeruginosa NCTC 13437 after 20 hrs by broth microdilution method; type: functional; conditions: NCTC 13437, 20 h; method in brief: as §4
[23] = test system: Acinetobacter baumannii; assay: Antibacterial activity against Acinetobacter baumannii ATCC 17978 after 20 hrs in the presence of Pa-beta-N and magnesium ions by broth microdilution method; type: functional; conditions: ATCC 17978, 20 h; method in brief: as §4
[24] = test system: Klebsiella pneumoniae; assay: Antibacterial activity against Klebsiella pneumoniae M6 after 20 hrs by broth microdilution method; type: functional; conditions: M6, 20 h; method in brief: as §4
[25] = test system: Enterococcus faecium; assay: Antibacterial activity against vancomycin-resistant Enterococcus faecium NCTC 12204 after 20 hrs by broth microdilution method; type: functional; conditions: NCTC 12204, 20 h; method in brief: as §3
[26] = test system: Klebsiella pneumoniae; assay: Antibacterial activity against Klebsiella pneumoniae M6 after 20 hrs in the presence of PMBN by broth microdilution method; type: functional; conditions: M6, 20 h; method in brief: as §4
[27] = test system: Acinetobacter baumannii; assay: Antibacterial activity against Acinetobacter baumannii AYE after 20 hrs in the presence of Pa-beta-N and magnesium ions by broth microdilution method; type: functional; method in brief: as §4
[28] = test system: Staphylococcus aureus; assay: Antibacterial activity against methicillin-resistant Staphylococcus aureus EMRSA-15 after 20 hrs by broth microdilution method; type: functional; conditions: EMRSA-15, 20 h; method in brief: as §3
[29] = test system: Pseudomonas aeruginosa; assay: Antibacterial activity against Pseudomonas aeruginosa PAO1 after 20 hrs by broth microdilution method; type: functional; conditions: PAO1, 20 h; method in brief: as §4
[30] = test system: Enterococcus faecalis; assay: Bactericidal activity against vancomycin-resistant Enterococcus faecalis NCTC 12201 assessed as time required to kill bacteria by >6 log10CFU/ml at 4 times MIC by Miles Misra dilution method; type: functional
Method in brief: (§6)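 Flasks of TSB inoculated at ~10^6 cfu/mL, compound added at 4 × MIC, shaken at 200 rpm and 37 °C. Samples taken at 1, 2, 4, 6 and 24 h and plated by Miles Misra dilution for CFU/mL. Bactericidal means a loss of >3 log CFU/mL. Three independent repeats, error bars SD.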

[31] = test system: Acinetobacter baumannii; assay: Ratio of MIC for Acinetobacter baumannii AYE in absence of Pa-beta-N to MIC for Acinetobacter baumannii AYE in presence of Pa-beta-N; type: functional; method in brief: as §2
[32] = test system: Acinetobacter baumannii; assay: Antibacterial activity against Acinetobacter baumannii AYE after 20 hrs in the presence of PMBN by broth microdilution method; type: functional; method in brief: as §4
[33] = test system: Staphylococcus aureus; assay: Bactericidal activity against methicillin-resistant Staphylococcus aureus EMRSA-15 assessed as time required to kill bacteria by >6 log10CFU/ml at 4 times MIC by Miles Misra dilution method; type: functional; method in brief: as §6
[34] = test system: Pseudomonas aeruginosa; assay: Antibacterial activity against Pseudomonas aeruginosa NCTC 13437 after 20 hrs in the presence of Pa-beta-N and magnesium ions by broth microdilution method; type: functional; conditions: NCTC 13437, 20 h; method in brief: as §4
[35] = test system: Klebsiella pneumoniae; assay: Ratio of MIC for Klebsiella pneumoniae NCTC 13368 in absence of Pa-beta-N to MIC for Klebsiella pneumoniae NCTC 13368 in presence of Pa-beta-N; type: functional; method in brief: as §2
[36] = test system: Enterococcus faecalis; assay: Antibacterial activity against vancomycin-resistant Enterococcus faecalis NCTC 12201 after 20 hrs by broth microdilution method; type: functional; conditions: NCTC 12201, 20 h; method in brief: as §3
[37] = test system: Staphylococcus aureus; assay: Inhibition of Staphylococcus aureus DNA gyrase assessed as reduction in pNO1 supercoiling at 0.5 ug/mL by fluorescent dye-based assay
Method in brief: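 Supercoiling plate assay run per the kit instructions. S. aureus gyrase was incubated with compound and plasmid pNO1. Negatively supercoiled plasmid was captured by a triplex-forming oligonucleotide, stained with a fluorescent dye and read by fluorescence (excitation 485 nm). Percent inhibition was reported.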

[38] = test system: Pseudomonas aeruginosa; assay: Ratio of MIC for Pseudomonas aeruginosa PAO1 in absence of PMBN to MIC for Pseudomonas aeruginosa PAO1 in presence of PMBN; type: functional; method in brief: as §5
[39] = test system: Pseudomonas aeruginosa; assay: Ratio of MIC for Pseudomonas aeruginosa NCTC 13437 in absence of PMBN to MIC for Pseudomonas aeruginosa NCTC 13437 in presence of PMBN; type: functional; method in brief: as §5
[40] = Cytotoxicity against human HeLa cells assessed as cell viability at 25 uM after 24 hrs by MTT assay; type: cell-based; conditions: read-out: Activity
Method in brief: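 HeLa cells, 10000 per well, were grown at 37 °C in 5% CO2 and allowed to settle for 24 h. Compound was then added in triplicate for 24 h of continuous exposure. Viability was read by MTT colorimetry, with absorbance at 570 nm.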

[41] = test system: Enterococcus faecalis; assay: Antibacterial activity against vancomycin-sensitive Enterococcus faecalis NCTC 775 after 20 hrs by broth microdilution method; type: functional; conditions: NCTC 775, 20 h; method in brief: as §4

## Cc1nc2ccc(C(=O)Nc3cccc(-c4ccc(-n5c(C)nc6cc(C(=O)NCCCN(C)C)ccc65)nc4)c3)cc2[nH]1
[1]
  deltaTm: 2.1 °C
[2]
  Ratio: 2 - 4
[3]
  Ratio: >=4
[4]
  deltaTm: 0.4 °C
[5]
  MIC: 2 mg/L (≈ 3.41 µM)
[6]
  MIC: 16 mg/L
[7]
  Ratio: 4
[8]
  Ratio: 2
[9]
  MIC: 32 mg/L
[10]
  MIC: 4 mg/L
[11]
  MIC: 0.25 mg/L (≈ 0.426 µM)
[12]
  MIC: 16 mg/L (≈ 27.3 µM)
[13]
  Ratio: 2 - 4
[14]
  Ratio: 4
[15]
  MIC: 8 mg/L
[16]
  MIC: 8 mg/L
[17]
  Ratio: 2
[18]
  MIC: > 32 mg/L
[19]
  MIC: 16 mg/L (≈ 27.3 µM)
[20]
  MIC: > 32 mg/L
[21]
  MIC: 4 mg/L
[22]
  MIC: > 32 mg/L
[23]
  MIC: 8 mg/L
[24]
  MIC: 32 mg/L (≈ 54.5 µM)
[25]
  MIC: 0.5 mg/L (≈ 0.852 µM)
[26]
  MIC: 8 mg/L
[27]
  MIC: 8 mg/L
[28]
  MIC: 0.5 mg/L (≈ 0.852 µM)
[29]
  MIC: > 32 mg/L
[30]
  Time: 2 h
[31]
  Ratio: 2 - 4
[32]
  MIC: 8 mg/L
[33]
  Time: 2 h
[34]
  MIC: 16 to 32 mg/L
[35]
  Ratio: 2 - 4
[36]
  MIC: 0.25 mg/L (≈ 0.426 µM)
[37]
  inhibition: 65.2%
[38]
  Ratio: >16
[39]
  Ratio: >16
[40]
  viability at 24 h, 25 µM: > 98%
[41]
  MIC: 0.5 mg/L (≈ 0.852 µM)
